What was measured:
[1] = system: Mycobacterium tuberculosis; test: Antimicrobial activity against Mycobacterium tuberculosis H37Rv at 50 ug/ml assessed as reduction of relative light units; format: functional; parameters: scale not given: the % may be the effect or the level left
Outline: (§1)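 Luciferase reporter phage assay on M. tuberculosis H37Rv. Bacteria (McFarland No.2 suspension) in G7H9, with or without compound, incubated 72 h at 37 °C; two drug-free controls per sample. Phage phAE129 with CaCl2 added, then 4 h at 37 °C. D-luciferin (0.3 mM, citrate pH 4.5) added; RLU read after 10 s integration, duplicate readings averaged. Percent RLU reduction versus control; repeated if control mean RLU <1000.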

[2] = system: Mycobacterium tuberculosis; test: Antimicrobial activity against Mycobacterium tuberculosis H37Rv at 100 ug/ml assessed as reduction of relative light units; format: functional; parameters: scale not given: the % may be the effect or the level left; outline: as §1

`COc1ccc(/C=C/C(=O)c2cccc([N+](=O)[O-])c2)cc1OC` showed an Activity [1] of 64.61% and an Activity [2] of 89.27%.

`COc1ccc(/C=C/C(=O)c2cccc([N+](=O)[O-])c2)c(OC)c1` was tested, and the Activity [1] was 92.19% and the Activity [2] was 96.45%.

For `COc1ccccc1/C=C/C(=O)c1ccc([N+](=O)[O-])cc1`, the Activity [1] was 94.3% and the Activity [2] was 98.15%.

With `CSc1ccc(/C=C/C(=O)c2ccc(Cl)cc2Cl)cc1` the Activity [1] was 0% and the Activity [2] was 0%.

For `CSc1ccc(/C=C/C(=O)c2cccc([N+](=O)[O-])c2)cc1`, the Activity [1] was 0% and the Activity [2] was 0%.

`O=C(/C=C/c1ccccc1)c1ccccc1` [CHALCONE] gave an Activity [1] of 41.93% and an Activity [2] of 50.64%.

In the case of `CSc1ccc(/C=C/C(=O)c2ccc(Br)cc2)cc1`, the Activity [1] is reported as 0% and the Activity [2] is reported as 21.87%.

`COc1ccc(/C=C/C(=O)c2ccc(Cl)cc2Cl)cc1OC` showed an Activity [1] of 0% and an Activity [2] of 12.17%.

For `CN(C)c1ccc(/C=C/C(=O)c2ccc(Cl)cc2Cl)cc1`, the Activity [1] was 31.55% and the Activity [2] was 33.8%.

`CSc1ccc(/C=C/C(=O)c2ccc(O)cc2)cc1` showed an Activity [1] of 29.25% and an Activity [2] of 55.16%.

Compound `CSc1ccc(/C=C/C(=O)c2ccc(Cl)cc2)cc1` has an Activity [1] of 24.06% and an Activity [2] of 48.83%.

`CSc1ccc(/C=C/C(=O)c2ccc(C)cc2)cc1` gave an Activity [1] of 16.88% and an Activity [2] of 51.59%.

Compound `CN(C)c1ccc(/C=C/C(=O)c2ccccc2)cc1` has an Activity [1] of 70.02% and an Activity [2] of 70.18%.

`CSc1ccc(/C=C/C(=O)c2ccc([N+](=O)[O-])cc2)cc1` was tested, and the Activity [1] was 30.95% and the Activity [2] was 48.06%.

For `COc1cc(/C=C/C(=O)c2ccccc2)cc(OC)c1OC`, the Activity [1] was 43.16% and the Activity [2] was 63.9%.

Compound `COc1ccc(C(=O)/C=C/c2ccc(SC)cc2)cc1` has an Activity [1] of 7.36% and an Activity [2] of 17.38%.

For `CSc1ccc(/C=C/C(=O)c2cccc(O)c2)cc1`, the Activity [1] was 31.59% and the Activity [2] was 98.86%.

Work on `COc1ccc(/C=C/C(=O)c2ccccc2)cc1` [4-METHOXY CHALCONE] yielded an Activity [1] of 58.75% and an Activity [2] of 65.08%.

`COc1ccccc1/C=C/C(=O)c1cccc([N+](=O)[O-])c1` gave an Activity [1] of 84.16% and an Activity [2] of 97.94%.

Work on `CN(C)c1ccc(/C=C/C(=O)c2cccc([N+](=O)[O-])c2)cc1` yielded an Activity [1] of 90.06% and an Activity [2] of 96.22%.

With `COc1ccc(/C=C/C(=O)c2cccc(O)c2)cc1` the Activity [1] was 98.9% and the Activity [2] was 99.04%.

`CSc1ccc(/C=C/C(=O)c2ccccc2)cc1` gave an Activity [1] of 46.29% and an Activity [2] of 66.51%.

Work on `CSc1ccc(/C=C/C(=O)c2ccccc2O)cc1` yielded an Activity [1] of 68.41% and an Activity [2] of 90.52%.

Compound `COc1ccc(/C=C/C(=O)c2ccc(C)cc2)cc1` has an Activity [1] of 60.24% and an Activity [2] of 98.52%.

`COc1ccccc1/C=C/C(=O)c1ccccc1` showed an Activity [1] of 66.07% and an Activity [2] of 72.98%.

From ChEMBL document CHEMBL1139140, “Synthesis, antimycobacterial activity evaluation, and QSAR studies of chalcone derivatives” (2007)
